Active and inactive are the calls of the source. The rule behind the calls is not given here.
Columns and labels:
Lactuca sativa [1] = experiment: Phytotoxicity against Lactuca sativa (lettuce) assessed as growth inhibition of root length measured 5 days post treatment; format: functional, organism-based
How it was run: (§1)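 Lettuce or tomato seeds were grown for 5 days on one filter-paper sheet in 90 mm dishes. The medium was aqueous 10^-2 M MES adjusted to pH 6.0 with NaOH. Compounds were taken from DMSO stocks and diluted into buffer (5 μL DMSO/mL), giving final levels of 1, 0.5, 0.1, 0.05 and 0.01 mM. Root length was acquired automatically. EC50 came from a constant-slope sigmoidal dose-response fit versus log concentration.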

Lepidium sativum [2] = experiment: Phytotoxicity against Lepidium sativum assessed as growth inhibition of root length at < 1 uM measured 4 days post treatment; format: functional, organism-based
Allium cepa [3] = experiment: Phytotoxicity against Allium cepa (onion) assessed as growth inhibition of root length measured 7 days post treatment; format: functional, organism-based; settings: for IC50: 168 h
How it was run: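 Onion seeds germinated in 90 mm Petri dishes on one filter-paper sheet, in aqueous 10^-2 M MES buffer brought to pH 6.0 with NaOH. Compounds were dissolved in DMSO and diluted into buffer (5 μL DMSO/mL) to test concentrations of 1, 0.5, 0.1, 0.05 and 0.01 mM. Root length was recorded after 7 days by automated image acquisition. EC50 was derived from a constant-slope sigmoidal fit on a log concentration scale.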

Solanum lycopersicum [4] = experiment: Phytotoxicity against Solanum lycopersicum (tomato) assessed as growth inhibition of root length measured 5 days post treatment; format: functional, organism-based; how it was run: as §1
Lepidium sativum [5] = experiment: Phytotoxicity against Lepidium sativum assessed as growth inhibition of root length measured 4 days post treatment; format: functional, organism-based; settings: for IC50: 96 h
How it was run: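 Cress bioassay run over 4 days in 90 mm Petri dishes with one filter-paper sheet. Seeds were in aqueous 10^-2 M MES buffer at pH 6.0, set with 1 M NaOH. DMSO stocks were diluted into buffer at 5 μL/mL to final concentrations of 1, 0.5, 0.1, 0.05 and 0.01 mM. Root length was recorded by an automated system. Values were fitted to a constant-slope sigmoidal curve against log concentration to obtain EC50.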

Allium cepa [6] = experiment: Phytotoxicity against Allium cepa (onion) assessed as growth inhibition of root length at 1 uM measured 7 days post treatment; format: functional; settings: 168 h, read-out: GI
Solanum lycopersicum [7] = experiment: Phytotoxicity against Solanum lycopersicum (tomato) assessed as growth inhibition of root length at 1 uM measured 5 days post treatment; format: functional; settings: 120 h, read-out: GI
How it was run: (§2)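 Seeds germinated in Petri dishes on one filter-paper sheet, in aqueous solution buffered with 10^-2 M MES and brought to pH 6.0 with NaOH. Compounds were dissolved in DMSO, then diluted into buffer (5 μL DMSO/mL). Root length was recorded by automated image acquisition with statistical analysis.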

Lactuca sativa [8] = experiment: Phytotoxicity against Lactuca sativa (lettuce) assessed as growth inhibition of root length at 5 uM measured 5 days post treatment; format: functional; settings: 120 h, read-out: GI; how it was run: as §2
Lactuca sativa [9] = experiment: Phytotoxicity against Lactuca sativa (lettuce) assessed as growth inhibition of root length at 1 to 5 uM measured 5 days post treatment; format: functional, organism-based; how it was run: as §2
Solanum lycopersicum [10] = experiment: Phytotoxicity against Solanum lycopersicum (tomato) assessed as growth inhibition of root length at 1 to 5 uM measured 5 days post treatment; format: functional, organism-based; how it was run: as §2
Allium cepa [11] = experiment: Phytotoxicity against Allium cepa (onion) assessed as growth inhibition of root length at 1 to 5 uM measured 7 days post treatment; format: functional, organism-based; how it was run: as §2

Structure (SMILES)	growth inhibition (GI) (Lactuca sativa [1])	growth inhibition (GI) (Lepidium sativum [2])	growth inhibition (GI) (Allium cepa [3])	growth inhibition (GI) (Solanum lycopersicum [4])	growth inhibition (GI) (Lepidium sativum [5])	IC50 (Allium cepa [3])	IC50 (Solanum lycopersicum [4]; 120 h)	IC50 (Lepidium sativum [5])	inhibition of growth at 1 µM (Allium cepa [6])	inhibition of growth at 1 µM (Solanum lycopersicum [7])	inhibition of growth at 5 µM (Lactuca sativa [8])	growth inhibition (GI) (Lactuca sativa [9])	growth inhibition (GI) (Solanum lycopersicum [10])	growth inhibition (GI) (Allium cepa [11])
CCC(=O)ON1C(=O)COc2ccc(F)cc21	Active	Active	Active	Active	Active									
CCCC1Oc2ccc(Cl)cc2N(O)C1=O (stereo not drawn)	Active		Active	Active	Active									
O=C1C(c2ccccc2)Oc2ccc(Cl)cc2N1O (stereo not drawn)	Active		Active	Active	Active									
CCC(=O)ON1C(=O)COc2c(Cl)cccc21	Active		Active	Active	Active									
CCC1Oc2ccc(Cl)cc2N(O)C1=O [6-Cl-2-Et-D-DIBOA]	Active	Active	Active	Active	Active	1600 nM	2300 nM	400 nM	60%					
O=C1C(c2ccccc2)Oc2ccc(F)cc2N1O (stereo not drawn)	Active		Active	Active	Active									
CCC1Oc2ccc(F)cc2N(O)C1=O [6-F-2-Et-D-DIBOA]	Active		Active	Active	Active	1300 nM		1000 nM	50%					
CCCCC(=O)ON1C(=O)COc2ccc(F)cc21	Active		Active	Active	Active									
CCCC1Oc2c(Cl)cccc2N(O)C1=O (stereo not drawn)	Active		Active	Active	Active									
O=C1C(c2ccccc2)Oc2c(Cl)cccc2N1O (stereo not drawn)	Active		Active	Active	Active									
CCC1Oc2c(Cl)cccc2N(O)C1=O (stereo not drawn)	Active		Active	Active	Active									
CCCON1C(=O)COc2ccc(Cl)cc21 [6-Cl-4-Pr-D-DIBOA]	Active		Active	Active	Active	200 nM		60 nM	50%	50%	50%	Active	Active	Active
CCCCC(=O)ON1C(=O)COc2ccc(Cl)cc21 [6-Cl-4-Val-D-DIBOA]	Active	Active	Active	Active	Active	200 nM		60 nM	90%	50%	50%	Active	Active	Active
